The source made the active and inactive calls. The rule behind the calls is not given here.

Data set [1] has as its system Trypanosoma cruzi. Nature of the data set: Antitrypanosomal activity against Trypanosoma cruzi (IRHOD/CO/2008/SN3) epimastigotes assessed as disruption of cytoskeleton with disorganization of microtubule structure at IC25 after 96 hrs by transmission electron microscopic analysis. It is filed as functional, organism-based.
For data set [2], the system named is Trypanosoma cruzi. Nature of the data set: Antitrypanosomal activity against Trypanosoma cruzi (IRHOD/CO/2008/SN3) infected in African green monkey Vero cells assessed as reduction in number of trypomastigotes at IC25 treated for 12 hrs followed by compound-washout measured after 10 days by microscopic analysis relative to control. It is filed as functional. In outline:
(§1)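 Vero cells grown 2 days, then infected with metacyclic forms at 10:1. Drugs at IC25 added immediately after infection for 12 h at 37 °C, 5% CO2, then removed by washing. Cultures grown 10 days with medium renewed every 48 h. Methanol-fixed, Giemsa-stained preparations: % infected cells and amastigotes per infected cell over 200 host cells; trypomastigotes counted in the medium. Means of three experiments.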

The subject of data set [3] is Trypanosoma cruzi. As to the kind of experiment: Antitrypanosomal activity against Trypanosoma cruzi (IRHOD/CO/2008/SN3) infected in African green monkey Vero cells assessed as reduction in infection rate at IC25 treated for 12 hrs followed by compound-washout measured after 10 days by microscopic analysis relative to control. It is filed as functional. Put shortly:
as §1

Data set [4] has as its system Trypanosoma cruzi. As to the kind of experiment: Antitrypanosomal activity against Trypanosoma cruzi (IRHOD/CO/2008/SN3) infected in BALB/c mouse assessed as reduction in parasitemia at 1 mg/kg/day, ip treated from day 5 to day 10 post-infection measured on day 30 post-infection relative to control. It is filed as functional. Also on record: scale not given: the % may be the effect or the level left. As to conditions: route intraperitoneal. In outline:
(§2)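 Female BALB/c mice (groups of three) infected ip with 1 × 10⁵ metacyclic forms. Given 1 mg/kg/day ip for five days (days 5–10 post-infection); infected untreated controls included. Mandibular-vein blood (5 µL) diluted 1:15 in citrate/lysis buffer, with trypomastigotes/mL counted every 3–4 days. Mean values reported.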

Data set [5] relates to Trypanosoma cruzi. Nature of the data set: Antitrypanosomal activity against Trypanosoma cruzi (IRHOD/CO/2008/SN3) infected in BALB/c mouse assessed as reduction in parasite specific antibodies level at 1 mg/kg/day, ip treated from day 5 to day 10 post-infection measured from day 30 to day 120 post-infection by ELISA. It is filed as functional, organism-based. In outline:
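Female BALB/c mice (6–8 weeks, 20–25 g, groups of three) infected ip with 1 × 10⁵ metacyclic forms. Dosed 1 mg/kg/day ip on days 5–10 post-infection; infected untreated controls included. ELISA on blood diluted 1:50 in PBS, using excreted Fe-SOD antigen from epimastigotes, at days 30 and 120. Read-out is ΔA490 (day 120 minus day 30).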

The test system of data set [6] is Trypanosoma cruzi. Nature of the data set: Antitrypanosomal activity against Trypanosoma cruzi (IRHOD/CO/2008/SN3) infected in BALB/c mouse assessed as reduction in parasitemia at 1 mg/kg/day, ip treated from day 5 to day 10 post-infection measured on day 14 post-infection. In kind it is functional, organism-based. In outline: as §2
In data set [7] the test system is Trypanosoma cruzi. As to the kind of experiment: Antitrypanosomal activity against Trypanosoma cruzi (IRHOD/CO/2008/SN3) epimastigotes assessed as plasma membrane with scalloped appearance with undulations and discontinuities at IC25 after 96 hrs by transmission electron microscopic analysis. It is filed as functional, organism-based.
A short description of data set [8]: Toxicity in BALB/c mouse assessed as survival at 1 mg/kg/day, ip relative to control. It is filed as organism-based. As to conditions: in vivo. Also on record: route intraperitoneal. In outline:
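Female BALB/c mice (6-8 weeks, 20-25 g), groups of three, infected ip with 1 × 10⁵ T. cruzi SN3 metacyclic forms. Dosing ip at 1 mg/kg/day for five consecutive days (days 5-10 post-infection). Controls were uninfected, infected-untreated and uninfected-treated groups. Mice followed to day 120 post-infection, with deaths recorded.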

Data set [9] concerns Trypanosoma cruzi. As to the kind of experiment: Antitrypanosomal activity against Trypanosoma cruzi (IRHOD/CO/2008/SN3) infected in African green monkey Vero cells assessed as reduction in number of amastigotes at IC25 treated for 12 hrs followed by compound-washout measured after 10 days by microscopic analysis relative to control. It is filed as functional. In outline: as §1

Turning to `O=C(Cn1ccnc1[N+](=O)[O-])NCc1ccccc1` [BENZNIDAZOLE], the outcome with Trypanosoma cruzi [1], in the data set on Trypanosoma cruzi [5], in the data set on Trypanosoma cruzi [6] and in the data set with Trypanosoma cruzi [7] was Active. Besides, the “inhibition (INH)” value with Trypanosoma cruzi [2] is 41%; in the data set with Trypanosoma cruzi [3] it was 19%; with Trypanosoma cruzi [9] it was 37%. For the same molecule, the Activity in the data set on Trypanosoma cruzi [4] is listed as 23%. For the same molecule, the survival in data set [8] stood at 80%.
